Test results: ChEMBL document CHEMBL1125789, “Synthesis and selective class III antiarrhythmic activity of novel N-heteroaralkyl-substituted 1-(aryloxy)-2-propanolamine and related propylamine derivatives” (J Med Chem, 1991)

Experiments:
Canis familiaris [1] = test: Ventricular effective refractory period by the compound in open chest anesthetized dog, after iv administration at a dose of 0.25 mg/kg.; format: functional, Canis lupus familiaris, Heart
Canis familiaris [2] = species on record: Canis familiaris; test: Maximum rate of rise of the upstroke of transmembrane potential, in canine Purkinje Fibers at a concentration of 0.10 uM at 1000 ms (simulating normal heart rate); format: functional; conditions: Canis lupus familiaris, Purkinje fiber
Method in brief: (§1)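 Isolated canine Purkinje fiber bundles were driven by square-wave pulses 2.0 ms long at 2× threshold and equilibrated ≥1 h to steady state. Each concentration was superfused 45–60 min before recording, and action potentials were sampled at 4–6 sites per fiber in control and after drug, giving Vmax and APD to −60 mV.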

Canis familiaris [3] = test: Mean arterial pressure by the compound in open chest anesthetized dog, after iv administration at a dose of 0.05 mg/kg.; format: functional, Canis lupus familiaris, Artery
Method in brief: (§2)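 Hemodynamics (heart rate, mean arterial pressure) recorded in pentobarbital-anesthetized (30 mg/kg iv, 5 mg/kg per h maintenance) open-chest mongrel dogs during the refractoriness study at BCL 300 ms. Readings were taken before and after iv or intraduodenal compound and expressed as change from control.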

Canis familiaris [4] = species on record: Canis familiaris; test: repolarization to reach -60mV, in canine Purkinje Fibers at a concentration of 0.01 uM at 1000 ms (simulating normal heart rate); format: functional, Canis lupus familiaris, Purkinje fiber
Method in brief: (§3)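 Purkinje fiber bundles were stimulated with square-wave current pulses of 2.0 ms at twice threshold and equilibrated for at least 1 h, or until action potential parameters were steady. Each concentration was superfused for 45-60 min to reach steady state. Action potentials were recorded at four to six sites per fiber, under control and after drug.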

Canis familiaris [5] = test: Ventricular conduction time by the compound in open chest anesthetized dog, after iv administration at a dose of 0.25 mg/kg.; format: functional, Canis lupus familiaris, Heart
Method in brief: (§4)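 Mongrel dogs were anesthetized with sodium pentobarbital (30 mg/kg iv, then 5 mg/kg per h), the chest opened, and the heart paced at BCL 300 ms. Compound was given iv or intraduodenally. Ventricular conduction time was taken as the interval between electrograms at the proximal and distal sites of the recording electrode array. 2-5 dogs per dose.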

Canis familiaris [6] = test: Heart beat by the compound in open chest anesthetized dog, after iv administration at a dose of 0.25 mg/kg.; format: functional, Canis lupus familiaris; method in brief: as §2
Canis familiaris [7] = species on record: Canis familiaris; test: Maximum rate of rise of the upstroke of transmembrane potential, in canine Purkinje Fibers at a concentration of 0.10 uM at 300 ms (simulating tachycardia); format: functional; conditions: Canis lupus familiaris, Purkinje fiber; method in brief: as §1
Canis familiaris [8] = test: Atrial effective refractory period by the compound in open chest anesthetized dog, after iv administration at a dose of 0.05 mg/kg.; format: functional, Canis lupus familiaris, Cardiac atrium
Method in brief: (§5)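 Open-chest mongrel dogs under sodium pentobarbital anesthesia (30 mg/kg iv plus 5 mg/kg per h), paced at basic cycle length 300 ms. Atrial effective refractory period was determined by electrical stimulation before and after iv or intraduodenal compound and reported as change from control.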

Canis familiaris [9] = test: Atrial effective refractory period by the compound in open chest anesthetized dog, after iv administration at a dose of 0.25 mg/kg.; format: functional, Canis lupus familiaris, Cardiac atrium; method in brief: as §5
Canis familiaris [10] = test: Atrial conduction time by the compound in open chest anesthetized dog, after iv administration at a dose of 0.25 mg/kg.; format: functional, Canis lupus familiaris, Cardiac atrium
Method in brief: (§6)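 Mongrel dogs anesthetized with sodium pentobarbital (30 mg/kg iv, then 5 mg/kg per h), chest opened, paced at BCL 300 ms. Atrial conduction time was taken as the interval between electrograms recorded at the proximal and distal sites of the atrial recording electrode array, before and after iv or intraduodenal dosing. Values are changes from control.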

Canis familiaris [11] = species on record: Canis familiaris; test: repolarization to reach -60mV, in canine Purkinje Fibers at a concentration of 0.10 uM at 1000 ms (simulating normal heart rate); format: functional, Canis lupus familiaris, Purkinje fiber; method in brief: as §3
Canis familiaris [12] = species on record: Canis familiaris; test: Maximum rate of rise of the upstroke of transmembrane potential, in canine Purkinje Fibers at a concentration of 0.03 uM at 300 ms (simulating tachycardia); format: functional; conditions: Canis lupus familiaris, Purkinje fiber; method in brief: as §1
Canis familiaris [13] = species on record: Canis familiaris; test: Repolarization to reach -60mV, in canine Purkinje Fibers at a concentration of 0.10 uM at 300 ms (simulating tachycardia); format: functional, Canis lupus familiaris, Purkinje fiber; method in brief: as §1
Canis familiaris [14] = species on record: Canis familiaris; test: Repolarization to reach -60mV, in canine Purkinje Fibers at a concentration of 0.01 uM at 300 ms (simulating tachycardia); format: functional, Canis lupus familiaris, Purkinje fiber; method in brief: as §1
Canis familiaris [15] = test: Mean arterial pressure by the compound in open chest anesthetized dog, after iv administration at a dose of 0.25 mg/kg.; format: functional, Canis lupus familiaris, Artery; method in brief: as §2
Canis familiaris [16] = test: Heart beat by the compound in open chest anesthetized dog, after iv administration at a dose of 0.05 mg/kg.; format: functional, Canis lupus familiaris; method in brief: as §2
Canis familiaris [17] = species on record: Canis familiaris; test: Maximum rate of rise of the upstroke of transmembrane potential, in canine Purkinje Fibers at a concentration of 0.01 uM at 1000 ms (simulating normal heart rate); format: functional; conditions: Canis lupus familiaris, Purkinje fiber; method in brief: as §1
Canis familiaris [18] = species on record: Canis familiaris; test: repolarization to reach -60mV, in canine Purkinje Fibers at a concentration of 0.03 uM at 1000 ms (simulating normal heart rate); format: functional, Canis lupus familiaris, Purkinje fiber; method in brief: as §3
Canis familiaris [19] = species on record: Canis familiaris; test: Repolarization to reach -60mV, in canine Purkinje Fibers at a concentration of 0.03 uM at 300 ms (simulating tachycardia); format: functional, Canis lupus familiaris, Purkinje fiber; method in brief: as §1
Canis familiaris [20] = species on record: Canis familiaris; test: Maximum rate of rise of the upstroke of transmembrane potential, in canine Purkinje Fibers at a concentration of 0.03 uM at 1000 ms (simulating normal heart rate); format: functional; conditions: Canis lupus familiaris, Purkinje fiber; method in brief: as §1
Canis familiaris [21] = test: Ventricular conduction time by the compound in open chest anesthetized dog, after iv administration at a dose of 0.05 mg/kg.; format: functional, Canis lupus familiaris, Heart; method in brief: as §4
Canis familiaris [22] = test: Atrial conduction time by the compound in open chest anesthetized dog, after iv administration at a dose of 0.05 mg/kg.; format: functional, Canis lupus familiaris, Cardiac atrium; method in brief: as §6
Canis familiaris [23] = test: Ventricular effective refractory period by the compound in open chest anesthetized dog, after iv administration at a dose of 0.05 mg/kg.; format: functional, Canis lupus familiaris, Heart
Canis familiaris [24] = species on record: Canis familiaris; test: Maximum rate of rise of the upstroke of transmembrane potential, in canine Purkinje Fibers at a concentration of 0.01 uM at 300 ms (simulating tachycardia); format: functional; conditions: Canis lupus familiaris, Purkinje fiber; method in brief: as §1

Structure (SMILES): CN(CCCOc1ccc(NS(C)(=O)=O)cc1)Cc1ccc2cc(NS(C)(=O)=O)ccc2n1
- VERP (Canis familiaris [1]): 36
- Vmax (Canis familiaris [2]): -12
- MBP (Canis familiaris [3]): 4
- APD (Canis familiaris [4]): 36%
- VCT (Canis familiaris [5]): -3
- HR (Canis familiaris [6]): -26
- Vmax (Canis familiaris [7]): -14
- AERP (Canis familiaris [8]): 53
- AERP (Canis familiaris [9]): 70
- ACT (Canis familiaris [10]): -4
- APD (Canis familiaris [11]): 73%
- Vmax (Canis familiaris [12]): -9
- APD (Canis familiaris [13]): 22%
- APD (Canis familiaris [14]): 15%
- MBP (Canis familiaris [15]): 4
- HR (Canis familiaris [16]): -16
- Vmax (Canis familiaris [17]): -1
- APD (Canis familiaris [18]): 56%
- APD (Canis familiaris [19]): 17%
- Vmax (Canis familiaris [20]): -8
- VCT (Canis familiaris [21]): -1
- ACT (Canis familiaris [22]): -5
- VERP (Canis familiaris [23]): 26
- Vmax (Canis familiaris [24]): -1
